Calls of active or inactive are those of the source. The rule behind the calls is not given here.
Assays:
Mus musculus [1] = assay: Hematotoxicity in B6D2F1 mouse assessed as platelet count at 120 mg/kg, po; format: organism-based; set-up: dose 120 mg/kg, route oral; settings: in vivo
[2] = Antiproliferative activity against Hs683 cells after 72 hrs by MTT assay; format: functional, cell-based, Homo sapiens, Hs 683; settings: Homo sapiens, Hs 683, 72 h
Outline: (§1)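 Cells cultured with each compound for three days; growth then read by the MTT colorimetric assay and reported as IC50 (µM).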

LoVo = assay: Antiproliferative activity against LoVo cells after 72 hrs by MTT assay; format: functional, cell-based, Homo sapiens; settings: Homo sapiens, LoVo, 72 h; outline: as §1
A549 = assay: Antiproliferative activity against A549 cells after 72 hrs by MTT assay; format: functional, cell-based, Homo sapiens; settings: Homo sapiens, A549, 72 h; outline: as §1
L1210 = assay: Antitumor activity in L1210 cells xenografted B6D2F1 mouse at 160 mg/kg, ip relative to control; format: functional; settings: route intraperitoneal
Outline: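 Mice grafted with L1210 leukaemia cells on day 0, then dosed i.p. four times weekly on days 1-4 and 8-11. Five mice per group. Outcome is %T/C, the median survival of treated over control. Kruskal-Wallis test followed by Dunn comparisons against control.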

Mus musculus [3] = assay: Hematotoxicity in B6D2F1 mouse assessed as RBC count at 40 mg/kg, iv; format: organism-based; set-up: dose 40 mg/kg, route intravenous; settings: in vivo
Mus musculus [4] = assay: Hematotoxicity in B6D2F1 mouse assessed as WBC count at 20 mg/kg, iv; format: organism-based; set-up: dose 20 mg/kg, route intravenous; settings: in vivo
Mus musculus [5] = assay: Hematotoxicity in B6D2F1 mouse assessed as RBC count at 80 mg/kg, po; format: organism-based; set-up: dose 80 mg/kg, route oral; settings: in vivo
[6] = target: T1, DNA topoisomerase 1 (Homo sapiens) (UniProt P11387); assay: Inhibition of human topoisomerase 1 by DNA unwinding test
T1 sequence (whole entry): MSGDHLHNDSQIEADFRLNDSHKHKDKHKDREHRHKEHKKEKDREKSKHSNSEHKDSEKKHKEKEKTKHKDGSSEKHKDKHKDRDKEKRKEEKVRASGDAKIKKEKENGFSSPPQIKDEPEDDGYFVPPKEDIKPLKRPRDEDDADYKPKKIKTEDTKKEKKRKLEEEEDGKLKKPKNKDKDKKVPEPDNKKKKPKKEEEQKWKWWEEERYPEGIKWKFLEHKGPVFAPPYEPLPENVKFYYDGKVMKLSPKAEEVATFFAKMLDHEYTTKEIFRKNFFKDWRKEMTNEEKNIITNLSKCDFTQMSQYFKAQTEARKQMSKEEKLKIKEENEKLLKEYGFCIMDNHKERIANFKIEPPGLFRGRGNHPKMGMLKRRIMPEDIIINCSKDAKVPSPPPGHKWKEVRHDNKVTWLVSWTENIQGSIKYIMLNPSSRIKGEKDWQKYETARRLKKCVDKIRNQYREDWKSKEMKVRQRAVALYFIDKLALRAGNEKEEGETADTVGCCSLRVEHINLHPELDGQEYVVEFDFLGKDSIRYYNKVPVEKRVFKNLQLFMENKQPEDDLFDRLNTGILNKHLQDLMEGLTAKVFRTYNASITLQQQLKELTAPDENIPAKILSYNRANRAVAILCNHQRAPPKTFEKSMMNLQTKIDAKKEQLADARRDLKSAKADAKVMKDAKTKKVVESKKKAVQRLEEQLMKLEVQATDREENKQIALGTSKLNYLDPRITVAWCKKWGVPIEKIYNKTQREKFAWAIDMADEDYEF
Outline: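 DNA unwinding assay: relaxed pBR322 plasmid converted to supercoiled form in presence of topoisomerase I; compounds at final 4–32 µM (one up to 15–55 µM); ethidium bromide-stained agarose gels; UC50 taken as concentration shifting relaxed band to midpoint between supercoiled and relaxed states.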

PC-3 [7] = assay: Induction of apoptosis in human PC3 cells assessed as p53 activation; format: functional, cell-based
Outline: (§2)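 PC-3 and DU-145 cells treated over 72 h at 1 and 10 µM, compared with untreated cells. p53, PARP cleavage and procaspase-3/-9 activation assessed by immunoblotting.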

PC-3 [8] = assay: Induction of apoptosis in human PC3 cells assessed as PARP cleavage activation; format: functional, cell-based; outline: as §2
DU-145 [9] = assay: Induction of apoptosis in human DU145 cells assessed as procaspase-8 activation; format: functional, cell-based
DU-145 [10] = assay: Induction of apoptosis in human DU145 cells assessed as PARP cleavage activation; format: functional, cell-based; outline: as §2
PC-3 [11] = assay: Induction of autophagy in human PC3 cells by acridine orange staining at 10 uM after 72 hrs; format: functional
DU-145 [12] = assay: Induction of autophagy in human DU145 cells by acridine orange staining at 10 uM after 72 hrs; format: functional
DU-145 [13] = assay: Cell cycle arrest in DU145 cells assessed as accumulation at G2 phase at 10 uM after 72 hrs; format: functional, cell-based; settings: Homo sapiens
Outline: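 PC-3 or DU-145 cells treated for 72 h with 0, 1 or 10 µM. Cell-cycle distribution (G0/G1, S, G2/M) determined by propidium iodide staining.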

[14] = Antitumor activity against mouse MXT-HI cells xenografted in B6D2F1 mouse at 160 mg/kg, ip relative to control; format: functional; settings: route intraperitoneal
Outline: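 MXT-HI mammary adenocarcinoma grafted s.c. onto female B6D2F1 mice. Dosing i.p., five injections weekly for three weeks from day 14 post-graft. Nine mice per group. Tumour surface area measured, and survival expressed as %T/C, the ratio of treated to control median survival time.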

CN(C)CCN1C(=O)c2cccc3cc(NC(=O)NC(=O)C(Cl)(Cl)Cl)cc(c23)C1=O
Activity (Mus musculus [1]): 977 10^3 /uL | IC50 [2]: 800 nM | IC50 (LoVo): 900 nM | IC50 (A549): 900 nM | Activity (L1210): 300% | Activity (Mus musculus [3]): 9.1 10^6 /uL | Activity (Mus musculus [4]): 2.92 10^3 /uL | Activity (Mus musculus [5]): 9.95 10^6 /uL | UC50 [6]: 40 µM | Activity (PC-3 [7]): inactive | Activity (PC-3 [8]): inactive | Activity (DU-145 [9]): inactive | Activity (DU-145 [10]): inactive | Activity (PC-3 [11]): 35% | Activity (DU-145 [12]): 10% | Activity (DU-145 [13]): inactive | Activity [14]: 183%

Source: ChEMBL document CHEMBL1148725, “2,2,2-Trichloro-N-({2-[2-(dimethylamino)ethyl]-1,3-dioxo-2,3-dihydro-1H-benzo[de]isoquinolin- 5-yl}carbamoyl)acetamide (UNBS3157), a novel nonhematotoxic naphthalimide derivative with potent antitumor activity” (J Med Chem, 2007)
